The source of these data is publication PMC6488424 (European journal of medicinal chemistry, 2019).

Each structure is given as a SMILES string.

In series [1] the test system is CXCR4-positive MDA-MB-231 human breast cancer cells. Kind of series: Matrigel invasion assay induced by CXCR4/CXCL12-mediated interaction. In kind it is cell-based. The following applies: MDA-MB-231, 22 h, read-out: Inhibition of cell invasion. In outline: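 MDA-MB-231 cells were pre-mixed with test compound (100 nM) and seeded in the upper well of a Matrigel-coated chamber in serum-free medium. The lower well held CXCL12α (200 ng/mL) as chemoattractant. After 22 h in a humidified incubator, non-invading cells were swabbed off, and invading cells on the filter underside were methanol-fixed and H&E-stained. Percent invasion came from counts of stained cells.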

In another series the test system is SKBR3. Kind of series: Cytotoxicity, cell viability. In kind it is cell-based, human. The following applies: concentrations as high as 100 μM, 24 h treatment. Summed up: (§1)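 Cells were seeded at 3000 cells/well and held 24 h at 37 °C in a CO2 incubator. They were then exposed to the test compound for 24 h at 37 °C. MTT-type tetrazolium reagent (CellTiter 96AQ) was added for a further 2 h, and absorbance was read at 490 nm.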

Another series deals with MDA-MB-231. Kind of series: Cytotoxicity, cell viability. In kind it is cell-based, human. The following applies: concentrations as high as 100 μM, 24 h treatment. Summed up: as §1
Series [2] can be described thus: Carrageenan-induced paw inflammation suppression test. In kind it is in vivo. The following applies: mouse paw after treatment with IIIm. For orientation: Carrageenan injected into the paw causes an acute inflammation.
The test system of a further series is MCF-10A. The experiment in a line: Cytotoxicity, cell viability. In kind it is cell-based, human. Conditions: concentrations as high as 100 μM, 24 h treatment. Summed up: as §1
Another series addresses CXCR4 (Homo sapiens, UniProt P61073). In kind it is binding. Conditions: fold loss of affinity vs RB-108.

Chain of CXCR4 (P61073 whole entry): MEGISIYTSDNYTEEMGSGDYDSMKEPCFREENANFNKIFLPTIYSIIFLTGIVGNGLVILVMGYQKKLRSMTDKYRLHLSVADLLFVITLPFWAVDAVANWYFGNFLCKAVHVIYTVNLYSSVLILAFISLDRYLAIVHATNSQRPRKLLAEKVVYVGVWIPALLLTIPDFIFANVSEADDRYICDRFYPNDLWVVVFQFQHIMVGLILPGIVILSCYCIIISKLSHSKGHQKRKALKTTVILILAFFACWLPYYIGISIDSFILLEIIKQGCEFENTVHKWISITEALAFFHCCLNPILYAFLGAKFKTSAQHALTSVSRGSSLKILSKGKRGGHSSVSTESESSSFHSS

Turning to `c1cc(CN2CCCNCCNCCCNCC2)ccc1CN1CCCNCCNCCCNCC1` [AMD3100], the inhibition at 0.1 µM in series [1] came out at 55%.
Consider `O=C(NCc1ccc(CNS(=O)(=O)c2ccc3c(c2)CCO3)cc1)c1ccc(F)cc1` [IIIm, 4-Fluoro-N-(4-(((2,3-dihydrobenzofuran)-5-sulfonamido)methyl)benzyl)benzamide], for which the “Inhibition of proliferation (cytotoxicity)” value in the series with SKBR3, in the series with MDA-MB-231 and in the series on MCF-10A was “did not inhibit the proliferation” in each case. Further, in series [2], the “Number of inflammatory cells accumulated in the paw tissue (histological analysis, H&E)” value is “markedly decreased”.
Take `Cc1ccc(S(=O)(=O)NCc2ccc(CNC(=O)c3ccc(F)cn3)cc2)cc1` [Ia, 5-Fluoro-N-(4-(((4-methylphenyl)sulfonamido)methyl)benzyl)picolinamide]: the “EC reduced compared with RB-108” value at CXCR4 is reported as “more than 1000 fold”.
`Cc1ccc(S(=O)(=O)NCc2ccc(CNC(=O)c3ccc(F)nc3)cc2)cc1` [Ib, 6-Fluoro-N-(4-(((4-methylphenyl)sulfonamido)methyl)benzyl)nicotinamide]: the “EC reduced compared with RB-108” value on CXCR4 is reported as “more than 1000 fold”.

In general, inhibition refers to the share of the control response that was lost under treatment.
